MsrA inh = inhibitors of bovine MsrA | purified bovine MsrA, absorbance read-out | inhibition, % at 15.5 µM | actives 0.75% (n = 360,000) | AID 651718
MsrA act = activators of bovine methionine sulfoxide reductase A | purified bovine MsrA, absorbance read-out | activation, % at 10.6 µM | actives 0.3% (n = 360,000); in the data active = activation above about 7.5%
m5-HT2A agonist = agonists of mouse serotonin 5-HT2A receptor (HTR2A) | actives 0.66% (n = 360,000) | CHO-K1 mHTR2A beta-arrestin complementation, luminescence; percent of 30 µM serotonin response | AID 624169 | activation, % at 7.6 µM;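 active = activation above a run cutoff, the mean activation of all tested compounds plus 3 SD, cut at about 14% in these data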
AHR activator = human AHR activation; P35869; AHR-responsive luciferase reporter cells, luminescence; activation, % at 5 µM; actives 2.5% (n = 320,000); in the data active = activation above about 47%
AI-2 QS modul = modulates the Vibrio harveyi AI-2 quorum sensing system | Vibrio harveyi JMH597 AI-2 luminescence/OD600 ratio, 9 h; hits give low values; strain lacks LuxN and CqsS sensors; 0 = neutral-control median | activity change, % at 7.5 µM | actives 0.4% (n = 300,000); in the data active = activity change below about -75%, passing the limit was not always enough;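 also: luminescence divided by OD600 gain over 9 h not by final OD600 alone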
TbMetRS inhib = blocks T. brucei methionyl-tRNA synthetase activity. actives 0.4% (n = 360,000). purified T. brucei MetRS, ATP depletion, Kinase-Glo luminescence. inhibition, % at 11.9 µM;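 active = inhibition above a per-plate cutoff of the control wells' mean inhibition plus 3 SD, cut at about 5.5% in these data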
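Test system – parasite MetRS enzyme · Reagent – substrates ATP, L-methionine and bulk Escherichia coli tRNA · Doses – 11.9 µM compound single dose, 0.9% DMSO · Times – 15 min enzyme-compound preincubation, 2 h reaction, 10 min detection, 25 °C · Signal – Kinase-Glo luminescence, ATP depletion format · Controls – DMSO-only wells as low control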
MsrA inh confirm = bovine MsrA inhibition, confirmed; shares compounds with MsrA inh; inhibition, % at 15.5 µM; purified bovine MsrA, absorbance read-out; AID 651822; actives 41% (n = 2,300);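 also: coupled to thioredoxin reductase with NADPH and selenocystamine and DMSO as substrate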
Each line names hits and unclear results; the compound was inactive in the other large screens (follow-up assays come after a bar, where shown). Rows were chosen to be rich in hits. Some 4.4% of all compounds tested hit in one or more screens of this group. Rule as the data show it, unless noted: active = inhibition above about 4.5%; inactive = the rest.

COc1ccc(N=Cc2c(C)[nH][nH]c2=O)cc1	MsrA inh 5.4 | MsrA inh confirm inactive
Cc1ccccc1C1=NC(C(F)(F)F)(C(F)(F)F)c2c(n(C)c(=O)n(C)c2=O)N1	MsrA inh 5.4 | MsrA inh confirm inactive
Cc1ccc(S(=O)(=O)/N=C2\C=C(Nc3cccc(C(=O)O)c3)C(=O)c3ccccc32)cc1	MsrA inh 42 | MsrA inh confirm 20
Cc1ccc(-c2cc(C(=O)O)c3ccccc3n2)s1	MsrA inh 5.4 (no result: AHR activator) | MsrA inh confirm inactive
Cc1ccc(S(=O)(=O)/N=C2\C=C(Nc3cccc(C(=O)O)c3)C(=O)c3ccccc32)c(C)c1	MsrA inh 25 | MsrA inh confirm 30
O=C1c2cccc3c([N+](=O)[O-])ccc(c23)C(=O)N1c1ccccn1	MsrA inh 9.2 | MsrA inh confirm 6.0
O=C(Nc1nc(-c2nc3ccccc3s2)cs1)c1ccc(S(=O)(=O)N2CCOCC2)cc1	MsrA inh 5.0 | MsrA inh confirm inactive
COc1ccccc1-c1nn2c(-c3ccco3)nnc2s1	none
CCN(CC)c1ccc(C=Nc2ccc(N(C)C)cc2)c(O)c1	MsrA inh 5.9 | MsrA inh confirm inactive
COCCCN1C(=O)c2ccc(C(=O)N3CCN(c4ccccc4OC)CC3)cc2C1=O	none
COc1ccc(/C=C(\CC(=O)O)c2nc3ccccc3o2)cc1	MsrA inh 5.9 | MsrA inh confirm inactive
COc1ccccc1NC(=O)COC(=O)c1ccc2ccccc2n1	none (no result: AI-2 QS modul)
O=C(N/N=C/C(Cl)=C/c1ccc([N+](=O)[O-])cc1)C(=O)Nc1cccc(C(=O)O)c1	MsrA inh 9.2 | MsrA inh confirm 5.3
O=C(Nc1ccccc1)C1=C[C@H](c2csc3ccccc23)C[C@H](OCc2ccc(CO)cc2)O1	none
O=C(CC1CCCC1)N[C@H](C(=O)N1CCC[C@H]1C(=O)NC1CCCC1)C1CCCCC1	none (no result: MsrA act, m5-HT2A agonist, AHR activator, AI-2 QS modul, TbMetRS inhib)
C[C@@H](CO)NC(=O)c1[nH]cnc1C(=O)Nc1ccccc1	none (no result: MsrA act, m5-HT2A agonist, AHR activator, AI-2 QS modul, TbMetRS inhib)
O=C(COC(=O)c1cc(S(=O)(=O)NCc2ccccc2)ccc1O)c1cc2ccccc2o1	MsrA inh 4.8 | MsrA inh confirm inactive
O=C(O)CC(CN1C(=O)c2ccccc2C1=O)c1ccccc1 (centres undefined)	none
CCN(CC)c1ccc(C=Nc2cc(C)cc(C)c2)c(O)c1	none
Cn1cc(/C=C2\SC(=O)NC2=S)c2ccccc21	MsrA inh 22, AHR activator 47 | MsrA inh confirm 7.0
Cc1cccc(Nc2c([N+](=O)[O-])cc(C(=O)N3CC(=O)Nc4ccccc43)cc2[N+](=O)[O-])c1	MsrA inh 4.7 | MsrA inh confirm inactive
COc1ccc(-n2nnnc2C(c2ccccc2OC(F)(F)F)N2CCN(C/C=C/c3ccccc3)CC2)cc1 (centres undefined)	none (no result: AHR activator, AI-2 QS modul)
CN(C(=O)c1cccc(NC(=O)Cc2cccc(NC(=O)C3CCCN(C(=O)CCc4ccccc4)C3)c2)c1)C1CCC1 (centres undefined)	none (no result: AHR activator, AI-2 QS modul)
O=[N+]([O-])c1ccc2[nH]c(O)c(N=NC3CS(=O)(=O)CC3O)c2c1 (centres undefined)	MsrA inh 5.2 | MsrA inh confirm 5.0
CN1/C(=C/C(=O)C2CC2)C(C)(C)c2ccccc21	MsrA inh 5.8 | MsrA inh confirm 5.1
COc1cccc(/C=C2/SC(=O)N(CC(=O)N3CCc4ccccc4C3)C2=O)c1OCC(=O)O	MsrA inh 4.8 | MsrA inh confirm inactive
C[C@H]1c2cccc(O)c2C(O)=C2C(=O)C3(O)C(O)=C(C(N)=O)C(=O)[C@@H](N(C)C)[C@@H]3[C@@H](O)[C@@H]21 (some centres undefined)	MsrA inh 4.9 (no result: AI-2 QS modul) | MsrA inh confirm inactive
Nc1ccc2nc(CCCCCCc3nc4ccc(N)cc4[nH]3)[nH]c2c1	none
COc1ccc(C(=O)/C=C/c2ccccc2)c(O)c1	none
CC1(C)C2CCC(CN=C(N)CSS(=O)(=O)O)C1C2 (centres undefined)	MsrA inh 20.7 (no result: AHR activator, AI-2 QS modul) | MsrA inh confirm 8.8
O=C(N/N=C/c1ccc(-c2ccc([N+](=O)[O-])cc2)o1)C(O)c1ccccc1 (centres undefined)	none
Cc1c(=O)n(OCc2ccccn2)c2ccccc2[n+]1[O-]	MsrA inh 4.9, AHR activator 51.6 | MsrA inh confirm inactive
COC(=O)c1sc(NC(=O)COc2ccccc2)nc1C	none
Cn1c2c(c(=O)n(C)c1=O)C(C(F)(F)F)(C(F)(F)F)N=C(C1CCCCC1)N2	MsrA inh 15.5 | MsrA inh confirm 11.7
S=C(NCc1cccnc1)Nc1ccc(Oc2ccccc2)cc1	none
O=C(N/N=C/c1cn(-c2ccccc2)nc1-c1cccnc1)c1cccnc1	none
CC(/C=C/C=C/c1ccccc1)=N\NC(=O)c1cccnc1	MsrA inh 7.6 | MsrA inh confirm 4.5
